According to PMC9476207 (ACS Omega, 2022):

Experiments:
Assay in all cases: NCI-60 single-dose antiproliferative screen
Type in all cases: cell-based
IGROV1 = details: Homo sapiens, IGROV-1, 48 h, read-out: growth percent
Summary of the method: (§1)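 NCI-60 protocol. Lines were grown in RPMI 1640 with 5% FBS and 2 mM L-glutamine, plated and incubated 24 h at 37 °C; time-zero plates were TCA-fixed. The test compound was dissolved in DMSO, diluted in medium with 50 μg/mL gentamicin and given once at a final 10^-5 M (DMSO control) for 48 h. Cells were fixed with cold TCA (1 h, 4 °C) and stained with 0.4% SRB in 1% acetic acid for 10 min. Dye was dissolved in 10 mM Trizma base and read at 515 nm. Growth percent was calculated from time-zero, test and control ODs.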

HOP-62 = details: Homo sapiens, HOP-62, 48 h, read-out: growth percent
Summary of the method: as §1

OVCAR-4 = details: Homo sapiens, OVCAR-4, 48 h, read-out: growth percent
Summary of the method: as §1

BT-549 = details: Homo sapiens, BT-549, 48 h, read-out: growth percent
Summary of the method: as §1

SN12C = details: Homo sapiens, 48 h, read-out: growth percent
Summary of the method: (§2)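 Cells grown in RPMI 1640 with 5% FBS and 2 mM L-glutamine, plated and held 24 h at 37 °C; time-zero plates TCA-fixed. DMSO stocks were diluted in gentamicin-containing medium to a final 10^-5 M, with a DMSO-only control. Exposure 48 h, 5% CO2. Adherent cells TCA-fixed 1 h at 4 °C, stained with 0.4% SRB, solubilised in 10 mM Trizma base, read at 515 nm. Growth percent derived from ODtzero, ODtest and ODctrl.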

HOP-92 = details: Homo sapiens, HOP-92, 48 h, read-out: growth percent
Summary of the method: as §1

RPMI-8226 = details: Homo sapiens, RPMI-8226, 48 h, read-out: growth percent
Summary of the method: as §1

MALME-3M = details: Homo sapiens, 48 h, read-out: growth percent
Summary of the method: as §1

SK-MEL-28 = details: Homo sapiens, SK-MEL-28, 48 h, read-out: growth percent
Summary of the method: as §2

SW-620 = details: Homo sapiens, SW-620, 48 h, read-out: growth percent
Summary of the method: as §2

TK-10 = details: Homo sapiens, TK-10, 48 h, read-out: growth percent
Summary of the method: as §2

MDA-MB-468 = details: Homo sapiens, MDA-MB-468, 48 h, read-out: growth percent
Summary of the method: as §1

M14 = details: Homo sapiens, M14, 48 h, read-out: growth percent
Summary of the method: as §1

SK-OV-3 = details: Homo sapiens, SK-OV-3, 48 h, read-out: growth percent
Summary of the method: as §2

SR = details: Homo sapiens, 48 h, read-out: growth percent
Summary of the method: as §2

CAKI-1 = details: Homo sapiens, CAKI-1, 48 h, read-out: growth percent
Summary of the method: as §1

MCF-7 = details: Homo sapiens, MCF7, 48 h, read-out: growth percent
Summary of the method: as §1

SF-295 = details: Homo sapiens, SF-295, 48 h, read-out: growth percent
Summary of the method: as §1

EKVX = details: Homo sapiens, 48 h, read-out: growth percent
Summary of the method: as §1

NCI-H322M = details: Homo sapiens, 48 h, read-out: growth percent
Summary of the method: as §1

786-0 = details: Homo sapiens, 786-0, 48 h, read-out: growth percent
Summary of the method: as §1

SK-MEL-2 = details: Homo sapiens, SK-MEL-2, 48 h, read-out: growth percent
Summary of the method: as §2

KM12 = details: Homo sapiens, KM12, 48 h, read-out: growth percent
Summary of the method: as §1

K-562 = details: Homo sapiens, K562, 48 h, read-out: growth percent
Summary of the method: as §1

MDA-MB-231 ATCC = details: Homo sapiens, MDA-MB-231, 48 h, read-out: growth percent
Summary of the method: as §1

RXF 393 = details: Homo sapiens, RXF 393, 48 h, read-out: growth percent
Summary of the method: as §1

DU-145 = details: Homo sapiens, DU-145, 48 h, read-out: growth percent
Summary of the method: as §1

CCRF-CEM = details: Homo sapiens, 48 h, read-out: growth percent
Summary of the method: as §1

LOX IMVI = details: Homo sapiens, 48 h, read-out: growth percent
Summary of the method: as §1

NCI/ADR-RES = details: Homo sapiens, 48 h, read-out: growth percent
Summary of the method: as §1

A549/ATCC = details: Homo sapiens, A549, 48 h, read-out: growth percent
Summary of the method: as §1

SK-MEL-5 = details: Homo sapiens, SK-MEL-5, 48 h, read-out: growth percent
Summary of the method: as §2

SF-268 = details: Homo sapiens, SF-268, 48 h, read-out: growth percent
Summary of the method: as §1

NCI-H522 = details: Homo sapiens, NCI-H522, 48 h, read-out: growth percent
Summary of the method: as §1

OVCAR-5 = details: Homo sapiens, OVCAR-5, 48 h, read-out: growth percent
Summary of the method: as §1

HCC-2998 = details: Homo sapiens, HCC 2998, 48 h, read-out: growth percent
Summary of the method: as §1

| Structure (SMILES) | activity at 10 µM (IGROV1) | activity at 10 µM (HOP-62) | activity at 10 µM (OVCAR-4) | activity at 10 µM (BT-549) | activity at 10 µM (SN12C) | activity at 10 µM (HOP-92) | activity at 10 µM (RPMI-8226) | activity at 10 µM (MALME-3M) | activity at 10 µM (SK-MEL-28) | activity at 10 µM (SW-620) | activity at 10 µM (TK-10) | activity at 10 µM (MDA-MB-468) | activity at 10 µM (M14) | activity at 10 µM (SK-OV-3) | activity at 10 µM (SR) | activity at 10 µM (CAKI-1) | activity at 10 µM (MCF-7) | activity at 10 µM (SF-295) | activity at 10 µM (EKVX) | activity at 10 µM (NCI-H322M) | other results |
| --- | --- | --- | --- | --- | --- | --- | --- | --- | --- | --- | --- | --- | --- | --- | --- | --- | --- | --- | --- | --- | --- |
| COc1cc(CNC(=O)CCCC/C=C/C(C)C)ccc1OCc1cn(-c2ccc(Cl)cc2)nn1 [14a, (E)-N-(4-((1-(4-Chlorophenyl)-1H-1,2,3-triazol-4-yl)methoxy)-3-methoxybenzyl)-8-methylnon-6-enamide] | 93.4% | 84% | 82.6% | 86.8% | 80.2% | 77.1% | 60.8% | 97.8% | 106% | 88.7% | 99.3% | 64.9% | 90.6% | 91.6% | 73.5% | 89% | 84.9% | 88.3% | 72% | 92.2% | activity at 10 µM (786-0): 92.5%; activity at 10 µM (SK-MEL-2): 102%; activity at 10 µM (KM12): 95.6%; activity at 10 µM (K-562): 66.7%; activity at 10 µM (MDA-MB-231 ATCC): 79.5%; activity at 10 µM (RXF 393): 98%; activity at 10 µM (DU-145): 98.9%; activity at 10 µM (CCRF-CEM): 72.4%; activity at 10 µM (LOX IMVI): 85.6%; activity at 10 µM (NCI/ADR-RES): 78.1%; activity at 10 µM (A549/ATCC): 85.3%; activity at 10 µM (SK-MEL-5): 77.6%; activity at 10 µM (SF-268): 84%; activity at 10 µM (NCI-H522): 65.7%; activity at 10 µM (OVCAR-5): 100%; activity at 10 µM (HCC-2998): 113% |
| COc1cc(CNC(=O)CCCC/C=C/C(C)C)ccc1OCc1cn(-c2cccc(Cl)c2)nn1 [14b, (E)-N-(4-((1-(3-Chlorophenyl)-1H-1,2,3-triazol-4-yl)methoxy)-3-methoxybenzyl)-8-methylnon-6-enamide] | 79.9% | 71.5% | 67.2% | 99.3% | 84.2% | 62.4% | 86.3% | 98.7% | 106% | 92.8% | 106% | 74.7% | 94.1% | 78.8% | 85.6% | 79.6% | 86.9% | 90.5% | 80.8% | 86.2% | activity at 10 µM (786-0): 76.8%; activity at 10 µM (SK-MEL-2): 86.7%; activity at 10 µM (KM12): 98.6%; activity at 10 µM (K-562): 84.9%; activity at 10 µM (MDA-MB-231 ATCC): 64.8%; activity at 10 µM (RXF 393): 91%; activity at 10 µM (DU-145): 95.9%; activity at 10 µM (CCRF-CEM): 87.3%; activity at 10 µM (LOX IMVI): 89.4%; activity at 10 µM (NCI/ADR-RES): 76.6%; activity at 10 µM (A549/ATCC): 82.9%; activity at 10 µM (SK-MEL-5): 91.2%; activity at 10 µM (SF-268): 82.5%; activity at 10 µM (NCI-H522): 69.2%; activity at 10 µM (OVCAR-5): 99.8%; activity at 10 µM (HCC-2998): 104% |
| COc1cc(CNC(=O)CCCC/C=C/C(C)C)ccc1OCc1cn(-c2ccccc2Cl)nn1 [14c, (E)-N-(4-((1-(2-Chlorophenyl)-1H-1,2,3-triazol-4-yl)methoxy)-3-methoxybenzyl)-8-methylnon-6-enamide] | 98.8% | 82% | 87.9% | 90.8% | 94.5% | 80.1% | 75.5% | 107% | 106% | 100% | 94.6% | 88.2% | 92.6% | 91.3% | 68.5% | 93.4% | 97.2% | 99.4% | 82.1% | 89.4% | activity at 10 µM (786-0): 93.8%; activity at 10 µM (SK-MEL-2): 91%; activity at 10 µM (KM12): 97.7%; activity at 10 µM (K-562): 76.8%; activity at 10 µM (MDA-MB-231 ATCC): 80.8%; activity at 10 µM (RXF 393): 105%; activity at 10 µM (DU-145): 99.2%; activity at 10 µM (CCRF-CEM): 87.9%; activity at 10 µM (LOX IMVI): 89.9%; activity at 10 µM (NCI/ADR-RES): 92%; activity at 10 µM (A549/ATCC): 84.3%; activity at 10 µM (SK-MEL-5): 89.8%; activity at 10 µM (SF-268): 87.8%; activity at 10 µM (NCI-H522): 64.5%; activity at 10 µM (OVCAR-5): 104%; activity at 10 µM (HCC-2998): 110% |
| COc1cc(CNC(=O)CCCC/C=C/C(C)C)ccc1OCc1cn(-c2ccc(Cl)c(Cl)c2)nn1 [14d, (E)-N-(4-((1-(3,4-Dichlorophenyl)-1H-1,2,3-triazol-4-yl)methoxy)-3-methoxybenzyl)-8-methylnon-6-enamide] | 104% | 90.4% | 69.5% | 91.8% | 113% | 78.7% | 78.1% | 105% | 104% | 96.1% | 88.6% | 71.6% | 92.7% | 97.2% | 78.9% | 58.3% | 95.3% | 94.6% | 76.2% | 93.2% | activity at 10 µM (786-0): 96.3%; activity at 10 µM (SK-MEL-2): 108%; activity at 10 µM (KM12): 100%; activity at 10 µM (K-562): 77.1%; activity at 10 µM (MDA-MB-231 ATCC): 87.3%; activity at 10 µM (RXF 393): 101%; activity at 10 µM (DU-145): 86.5%; activity at 10 µM (CCRF-CEM): 84.7%; activity at 10 µM (LOX IMVI): 87%; activity at 10 µM (NCI/ADR-RES): 91.1%; activity at 10 µM (A549/ATCC): 85.9%; activity at 10 µM (SK-MEL-5): 81.6%; activity at 10 µM (SF-268): 93.3%; activity at 10 µM (NCI-H522): 69.3%; activity at 10 µM (OVCAR-5): 102%; activity at 10 µM (HCC-2998): 98.1% |
